Reference: ChEMBL document CHEMBL2331329, “Synthesis and biological evaluation of 2-(alkoxycarbonyl)-3-anilinobenzo[b]thiophenes and thieno[2,3-b]pyridines as new potent anticancer agents” (J Med Chem, 2013)
Active and inactive are the calls of the source. The calls are words filed in the database; no cut-off is given here.

Columns and labels:
[1] = system: HT-29; test: Cell cycle arrest in human HT-29 cells assessed as accumulation at G2/M phase at >20 nM after 24 hrs by propidium iodide staining-based flow cytometry; assay type: functional
Outline: (§1)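 Jurkat, HT-29 and HeLa cells in exponential growth (5 × 10^5 cells) treated 24 h at a range of concentrations. Fixed in ice-cold 70% ethanol, lysed with buffer containing RNase A and 0.1% Triton X-100, stained with propidium iodide. DNA content read by flow cytometry and the percentage of cells per cycle phase derived from DNA histograms.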

[2] = organism: Bos taurus; test: Displacement of [3H]colchicine from bovine brain tubulin at 5 uM after 20 mins by turbidimetric analysis
[3] = system: HeLa; test: Induction of apoptosis in human HeLa cells assessed as mitochondrial membrane depolarization after 24 to 48 hrs by JC-1 staining; assay type: functional, cell-based
Outline: (§2)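 HeLa cells treated 24 or 48 h, then stained with the potentiometric dye JC-1. Proportion of cells with depolarised mitochondria read by flow cytometry. Mean ± SEM of three independent experiments.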

[4] = Inhibition of bovine brain tubulin polymerization after 20 mins by turbidimetric analysis; design: species or system Bos taurus
Outline: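 Bovine brain tubulin (10 μM) preincubated with varying compound concentrations in glutamate buffer at 30 °C, chilled to 0 °C, 0.4 mM GTP added, then warmed to 30 °C in a recording spectrophotometer.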

[5] = system: HeLa; test: Cytotoxicity against human HeLa cells after 72 hrs by MTT assay; assay type: functional, cell-based
[6] = system: HeLa; test: Induction of apoptosis in human HeLa cells assessed as ROS production at 10 to 100 nM after 24 to 48 hrs by HE staining-based flow cytometry relative to control; assay type: functional, cell-based
Outline: (§3)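 HeLa cells treated 24 or 48 h, then stained with H2-DCFDA or hydroethidine. ROS read by flow cytometry against untreated control. Mean ± SEM of three independent experiments.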

[7] = system: LoVo; test: Cytotoxicity against human LoVo cells after 72 hrs by MTT assay; assay type: functional, cell-based
Outline: (§4)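 MTT viability test: 8 × 10^3 cells per well settled 18 h at 37 °C, 5% CO2, then given fresh medium with compound (from 10 mM DMSO stocks, final DMSO ≤0.25%) for 72 h. […] CEMVbl-100 is a vinblastine-selected P-gp line; LoVoDoxo is grown in Ham's F12 with 0.1 μg/mL doxorubicin. Resistance index = resistant IC50/parental IC50.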

[8] = Cytotoxicity against human CEM/VBL100 cells after 72 hrs by MTT assay; assay type: functional, cell-based; conditions: CEM/VBL100, 72 h; outline: as §4
[9] = system: Jurkat; test: Cell cycle arrest in human Jurkat cells assessed as accumulation at G2/M phase after 24 hrs by propidium iodide staining-based flow cytometry; assay type: functional; outline: as §1
[10] = system: A549; test: Resistance index, ratio of IC50 for human A549-T12 cells to IC50 for human A549 cells; assay type: functional
Outline: (§5)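 Mean ± SE of at least three independent experiments. Resistance ratio = IC50 in resistant line/IC50 in nonresistant line.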

[11] = system: HeLa; test: Induction of apoptosis in human HeLa cells assessed as mitochondrial membrane depolarization at 10 to 100 nM by JC-1 staining; assay type: functional, cell-based; conditions: TDE = time-dependent effect; outline: as §2
[12] = system: A549; test: Cytotoxicity against human A549 cells after 72 hrs by MTT assay; assay type: functional, cell-based; conditions: A549, 72 h
[13] = organism: Bos taurus; test: Displacement of [3H]colchicine from bovine brain tubulin at 1 uM after 20 mins by turbidimetric analysis
[14] = system: HT-29; test: Cell cycle arrest in human HT-29 cells assessed as accumulation at G2/M phase at 20 nM after 24 hrs by propidium iodide staining-based flow cytometry; assay type: functional; outline: as §1
[15] = system: CCRF-CEM; test: Cytotoxicity against human CEM cells after 72 hrs by MTT assay; assay type: functional, cell-based; outline: as §4
[16] = system: PBL; test: Cytotoxicity against human PHA-stimulated PBL cells after 72 hrs by MTT assay; assay type: cell-based
Outline: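 Peripheral blood lymphocytes from healthy donors isolated on a Lymphoprep gradient and rested overnight in RPMI-1640 with 10% FBS. Nonadherent cells at 5 × 10^5 cells/mL, with 2.5 μg/mL PHA for proliferating cultures or without it for resting ones. Compound exposure 72 h, viability by MTT. Mean ± SEM of three experiments.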

[17] = system: HeLa; test: Cell cycle arrest in human HeLa cells assessed as accumulation at G2/M phase at 20 nM after 24 hrs by propidium iodide staining-based flow cytometry; assay type: functional; outline: as §1
[18] = system: MCF7; test: Cytotoxicity against human MCF7 cells after 72 hrs by MTT assay; assay type: functional, cell-based; conditions: MCF7, 72 h
[19] = Cytotoxicity against human LoVo/DX cells after 72 hrs by MTT assay; assay type: functional, cell-based; outline: as §4
[20] = system: CCRF-CEM; test: Resistance index, ratio of IC50 for human CEM/VBL100 cells to IC50 for human CEM cells; assay type: functional; outline: as §4
[21] = system: LoVo; test: Resistance index, ratio of IC50 for human LoVo/DX cells to IC50 for human LoVo cells; assay type: functional; outline: as §4
[22] = system: HeLa; test: Cell cycle arrest in human HeLa cells assessed as accumulation at G2/M phase at >20 nM after 24 hrs by propidium iodide staining-based flow cytometry; assay type: functional; outline: as §1
[23] = system: Jurkat; test: Cell cycle arrest in human Jurkat cells assessed as accumulation at G2/M phase at >20 nM after 24 hrs by propidium iodide staining-based flow cytometry; assay type: functional; outline: as §1
[24] = system: HeLa; test: Induction of apoptosis in human HeLa cells assessed as early apoptotic cells at 10 to 100 nM by annexin V-FITC and propidium iodide staining-based flow cytometry; assay type: functional, cell-based; conditions: TDE = time-dependent effect
Outline: (§6)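 HeLa cells treated 24 or 48 h, then co-labelled with annexin-V–FITC and propidium iodide. Flow cytometry with 488 nm excitation and emission at 525 nm (FITC) and 585 nm (PI); early apoptotic cells counted as annexin-V+/PI−. Mean ± SEM of three independent experiments.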

[25] = system: HeLa; test: Cell cycle arrest in human HeLa cells assessed as accumulation at G2/M phase after 24 hrs by propidium iodide staining-based flow cytometry; assay type: functional; outline: as §1
[26] = system: HeLa; test: Induction of apoptosis in human HeLa cells assessed as ROS production at 10 to 100 nM after 24 to 48 hrs by H2-DCFDA staining-based flow cytometry relative to control; assay type: functional, cell-based; outline: as §3
[27] = Cytotoxicity against human A549-T12 cells after 72 hrs by MTT assay; assay type: functional, cell-based; conditions: A549, 72 h; outline: as §5
[28] = system: HT-29; test: Cytotoxicity against human HT-29 cells after 72 hrs by MTT assay; assay type: functional, cell-based; conditions: HT-29, 72 h
[29] = system: HeLa; test: Induction of apoptosis in human HeLa cells assessed as early apoptotic cells after 24 to 48 hrs by annexin V-FITC/Propidium iodide staining-based flow cytometry; assay type: functional, cell-based; outline: as §6
[30] = Cytotoxicity against human SEM cells after 72 hrs by MTT assay; assay type: functional, cell-based
Outline: (§7)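 Cells plated at 8 × 10^3 per well, 18 h at 37 °C, 5% CO2, then fresh medium with graded compound concentrations (DMSO ≤0.25%) for 72 h. Jurkat, SEM, HL-60 grown in RPMI-1640; A549, HeLa, HT-29, MCF-7 in DMEM; 10% FBS with penicillin/streptomycin. MTT viability read-out; IC50 vs 0.25% DMSO controls; mean ± SE of at least three independent experiments.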

[31] = system: Jurkat; test: Cytotoxicity against human Jurkat cells after 72 hrs by MTT assay; assay type: functional, cell-based; outline: as §7
[32] = system: HT-29; test: Cell cycle arrest in human HT-29 cells assessed as accumulation at G2/M phase after 24 hrs by propidium iodide staining-based flow cytometry; assay type: functional; outline: as §1
[33] = system: HL-60; test: Cytotoxicity against human HL60 cells after 72 hrs by MTT assay; assay type: functional, cell-based; conditions: HL-60, 72 h
[34] = system: Jurkat; test: Cell cycle arrest in human Jurkat cells assessed as accumulation at G2/M phase at 20 nM after 24 hrs by propidium iodide staining-based flow cytometry; assay type: functional; outline: as §1

## COC(=O)c1sc2nc(C)ccc2c1Nc1cc(OC)c(OC)c(OC)c1
[1]
  Activity: >80%
[2]
  inhibition: 95%
[3]
  Activity: Dose-dependent effect
[4]
  IC50: 700 nM
[5]
  IC50: 0.18 nM
[6]
  Activity: Active
[7]
  IC50: 1.9 nM
[8]
  IC50: 4.2 nM
[9]
  Activity: Dose-dependent effect
[10]
  Ratio IC50: 1.2
[11]
  Activity: tde
[12]
  IC50: 16.2 nM
[13]
  inhibition: 78%
[14]
  Activity: Active
[15]
  IC50: 2.8 nM
[16]
  IC50: 3.4 µM
[17]
  Activity: Active
[18]
  IC50: 0.53 nM
[19]
  IC50: 0.5 nM
[20]
  Ratio IC50: 1.5
[21]
  Ratio IC50: 0.3
[22]
  Activity: >80%
[23]
  Activity: >80%
[24]
  Activity: tde
[25]
  Activity: Dose-dependent effect
[26]
  Activity: Active
[27]
  IC50: 19.5 nM
[28]
  IC50: 0.35 nM
[29]
  Activity: Dose-dependent effect
[30]
  IC50: 0.5 nM
[31]
  IC50: 0.6 nM
[32]
  Activity: Dose-dependent effect
[33]
  IC50: 0.4 nM
[34]
  Activity: Active
